From ChEMBL document CHEMBL3856259, “Evaluation of canthinone alkaloids as cerebral protective agents” (Bioorg Med Chem Lett, 2016)
The source made the active and inactive calls. The calls are words filed in the database; no cut-off is given here.

Assays:
Meriones unguiculatus [1] = assay: Cerebral protective activity in cerebral ischemia-induced Mongolian gerbil assessed as passive avoidance test value at 100 mg/kg, po pretreated for 30 mins followed by bilateral ligation-induced ischemia for 5 mins measured on day 1 post 3 days ischemia induction relative to control; assay type: functional
Meriones unguiculatus [2] = assay: Cerebral protective activity in anesthetized cerebral ischemia-induced Mongolian gerbil hippocampus assessed as protective values on density of surviving neurons in CA1 subfields of hippocampus at 100 mg/kg, po pretreated for 30 mins followed by bilateral ligation-induced ischemia for 5 mins measured on day 1 post 3 days ischemia induction by hematoxylin and eosin staining based microscopic analysis relative to control; assay type: functional
[3] = Toxicity in Mongolian gerbil assessed as effect on body temperature at 30 to 100 mg/kg, po; assay type: organism-based, Meriones unguiculatus; details: in vivo
Meriones unguiculatus [4] = assay: Cerebral protective activity against ischemia in Mongolian gerbil assessed as reduction in 45Ca2+ accumulation in brain at 30 mg/kg, po administered after cerebral ischemia induction for 15 mins in presence of 45CaCl2 by autoradiographic analysis
[5] = Toxicity in Mongolian gerbil assessed as reduction in heart rate at 30 to 100 mg/kg, po; assay type: organism-based, Meriones unguiculatus; details: in vivo
Method in brief: (§1)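 Heart rate and mean systolic blood pressure recorded in gerbils after oral doses of 30 and 100 mg/kg.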

[6] = Toxicity in Mongolian gerbil assessed as locomotion-reducing effect at 30 to 100 mg/kg, po; assay type: organism-based, Meriones unguiculatus; details: in vivo
[7] = Toxicity in Mongolian gerbil assessed as reduction in systolic blood pressure at 30 to 100 mg/kg, po; assay type: organism-based, Meriones unguiculatus; details: in vivo; method in brief: as §1
Meriones unguiculatus [8] = assay: Cerebral protective activity against kainic acid-induced neuronal necrosis in po dosed Mongolian gerbil administered after kainic acid injection; assay type: functional, organism-based
Method in brief: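 Male Mongolian gerbils (n = 10), fasted overnight, given atropine (5.0 µg/animal) and pentobarbital anesthesia (40 mg/kg ip). Kainic acid in saline at pH 7.4 (0.2 µL of 1.0 µg/µL) infused stereotaxically into right hippocampal CA3 over 4.0 min. Drug dosed orally after the lesion. Perfusion-fixed 4 days later. Surviving CA1 neuron density (/mm) scored. Mean ± SEM.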

Meriones unguiculatus [9] = assay: Cerebral protective activity in cerebral ischemia-induced Mongolian gerbil assessed as reduction in neuronal cell death in CA1 subfields of hippocampus at 30 mg/kg, po administered twice at 3 and 6 hrs after cerebral ischemia induction; assay type: functional, organism-based
Method in brief: (§2)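 Gerbils (n = 10) subjected to bilateral carotid ligation ischemia, then given 30 mg/kg orally at 3 h or at 3 h and 6 h after ischemia. Brains perfusion-fixed in 10% neutral formalin and paraffin-embedded. 5-µm coronal sections stained with H&E. Surviving CA1 hippocampal neurons counted (/mm). Mean ± SEM, Student's t-test.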

Meriones unguiculatus [10] = assay: Cerebral protective activity in cerebral ischemia-induced Mongolian gerbil assessed as reduction in neuronal cell death at 30 mg/kg, po administered at 3hrs after cerebral ischemia induction; assay type: functional, organism-based; method in brief: as §2

CCn1ccc2c3n(c(=O)c(=O)cc1-3)c1ccccc21
Activity (Meriones unguiculatus [1]): <=40%
Activity (Meriones unguiculatus [2]): 92.3%

COC(=O)[C@@H]1Cc2c([nH]c3ccccc23)[C@H](C)N1
Activity (Meriones unguiculatus [1]): <=40%
Activity (Meriones unguiculatus [2]): 18.6%

COC(=O)c1nccc2c1[nH]c1ccccc12
Activity (Meriones unguiculatus [1]): <=40%
Activity (Meriones unguiculatus [2]): 30.1%

COc1c2n(C)ccc3c-2n(c(=O)c1=O)c1ccc(Br)cc31
Activity (Meriones unguiculatus [1]): <=40%
Activity (Meriones unguiculatus [2]): -0.8%

COc1c(OC)c2nccc3c4ccccc4n(c1=O)c23 [4,5-DIMETHOXYCANTHIN-6-ONE]
Activity (Meriones unguiculatus [1]): <=40%
Activity (Meriones unguiculatus [2]): 20.8%

COc1c(O)c(=O)n2c3ccccc3c3ccnc1c32
Activity (Meriones unguiculatus [1]): <=40%
Activity (Meriones unguiculatus [2]): 13.9%

Cn1ccc2c3n(c(=O)c(=O)cc1-3)c1ccccc21
Activity (Meriones unguiculatus [1]): >80%
Activity (Meriones unguiculatus [2]): 84.6%

CC[C@@H]1N[C@H](C(=O)O)Cc2c1[nH]c1ccccc21
Activity (Meriones unguiculatus [1]): <=40%
Activity (Meriones unguiculatus [2]): 10.9%

COc1c(OC)c2c3c(cc(=O)n2C)c2ccccc2n3c1=O
Activity (Meriones unguiculatus [1]): <=40%
Activity (Meriones unguiculatus [2]): 24.3%

Cn1ccc2c3n(c(=O)c(=O)cc1-3)c1c(Br)cc(Br)cc21
Activity (Meriones unguiculatus [1]): <=40%
Activity (Meriones unguiculatus [2]): 3%

COc1ccc2c3ccn(C)c4cc(=O)c(=O)n(c3-4)c2c1
Activity (Meriones unguiculatus [1]): >=40 - 60%
Activity (Meriones unguiculatus [2]): 53.8%

COc1c2n(C)ccc3c-2n(c(=O)c1=O)c1ccccc31
Activity [3]: Non-Toxic
Activity (Meriones unguiculatus [4]): Active
Activity (Meriones unguiculatus [1]): >80%
Activity [5]: Non-Toxic
Activity [6]: Non-Toxic
Activity (Meriones unguiculatus [2]): 73.1%
Activity [7]: Non-Toxic
Activity (Meriones unguiculatus [8]): Active
Activity (Meriones unguiculatus [9]): Active
Activity (Meriones unguiculatus [10]): Active

CCn1ccc2c3n(c(=O)c(=O)c(OC)c1-3)c1ccccc21
Activity (Meriones unguiculatus [1]): <=40%
Activity (Meriones unguiculatus [2]): 46.2%

Cn1ccc2c3n(c(=O)c(=O)cc1-3)c1ccc(Br)cc21
Activity (Meriones unguiculatus [1]): <=40%
Activity (Meriones unguiculatus [2]): 27.3%

COc1c(O)c(=O)n2c3ccccc3c3cc(O)nc1c32
Activity (Meriones unguiculatus [1]): <=40%
Activity (Meriones unguiculatus [2]): 26.2%

Cn1c(=O)cc2c3ccccc3n3c(=O)ccc1c23
Activity (Meriones unguiculatus [1]): <=40%
Activity (Meriones unguiculatus [2]): 10.6%

[O-][n+]1ccc2c(c1)[nH]c1ccccc12
Activity (Meriones unguiculatus [1]): <=40%
Activity (Meriones unguiculatus [2]): 13.8%

Cc1c2[nH]c3ccccc3c2cc[n+]1[O-]
Activity (Meriones unguiculatus [1]): <=40%
Activity (Meriones unguiculatus [2]): 14.2%

C[C@@H]1N[C@H](C(=O)O)Cc2c1[nH]c1ccccc21
Activity (Meriones unguiculatus [1]): <=40%
Activity (Meriones unguiculatus [2]): -13.6%

CCc1c2n(C)ccc3c-2n(c(=O)c1=O)c1ccccc31
Activity (Meriones unguiculatus [1]): <=40%
Activity (Meriones unguiculatus [2]): 26.3%

COc1c2n(C)ccc3c-2n(c(=O)c1=O)c1c(Br)cc(Br)cc31
Activity (Meriones unguiculatus [1]): <=40%
Activity (Meriones unguiculatus [2]): -8.1%

COc1c(OC)c2nc(O)cc3c4ccccc4n(c1=O)c23
Activity (Meriones unguiculatus [1]): <=40%
Activity (Meriones unguiculatus [2]): 2.8%
